ChEMBL document CHEMBL1140976, “1,2,3,4-tetrahydro-2-thioxopyrimidine analogs of combretastatin-A4” (Eur J Med Chem, 2008)

Legend:
Assay type in all cases: functional, cell-based
B16 = assay: Cytotoxicity against mouse B16 cells after 72 hrs by MTT assay; settings: B16, 72 h
How it was run: (§1)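 72-h MTT assay on murine cell lines (B16 melanoma, L1210 leukemia) grown in culture. IC50 is the compound concentration needed to reduce the cell population by 50% relative to an untreated control.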

L1210 = assay: Cytotoxicity against mouse L1210 cells after 72 hrs by MTT assay; settings: L1210, 72 h; how it was run: as §1
A10 = assay: Reduction of cellular microtubules in interphase rat A10 cells
How it was run: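 Interphase cellular microtubules scored in A-10 aortic smooth muscle cells after exposure to compound. EC50 is the effective concentration that causes 50% loss of cellular microtubules.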

| SMILES | IC50 (B16) [µM] | IC50 (L1210) [µM] | EC50 (A10) [µM] |
| --- | --- | --- | --- |
| COc1ccc(C2C=C(c3cc(OC)c(OC)c(OC)c3)NC(=S)N2)cc1OC (stereo unspecified) | > 100 | 56.3 |  |
| COc1cc(C2=CC(c3ccc([N+](=O)[O-])cc3)NC(=S)N2)cc(OC)c1OC (stereo unspecified) | > 100 | > 100 |  |
| COc1ccc(C2C=C(c3cc(OC)c(OC)c(OC)c3)NC(=S)N2)cc1[N+](=O)[O-] (stereo unspecified) | > 100 | > 100 |  |
| COc1ccc(OC)c(C2C=C(c3cc(OC)c(OC)c(OC)c3)NC(=S)N2)c1 (stereo unspecified) | 36 | 32 |  |
| COc1cc(C2=CC(c3cc(OC)c(OC)c(OC)c3)NC(=S)N2)cc(OC)c1OC (stereo unspecified) | > 100 | > 100 |  |
| COc1cc(OC)c(C2C=C(c3cc(OC)ccc3OC)NC(=S)N2)c(OC)c1 (stereo unspecified) | 6.1 | 0.4 | 2.9 |
| COc1cc(OC)c(C2C=C(c3cc(OC)c(OC)c(OC)c3)NC(=S)N2)c(OC)c1 (stereo unspecified) | 6.3 | 5.7 |  |
| COc1cc(C2=CC(c3ccc(Cl)cc3)NC(=S)N2)cc(OC)c1OC (stereo unspecified) | 55.5 | 48.3 |  |
| COc1ccc(/C=C\c2cc(OC)c(OC)c(OC)c2)cc1O [COMBRETASTATIN A4] | 0.003 | 0.002 |  |
| COc1ccc(OC)c(C2=CC(c3ccc(OC)c([N+](=O)[O-])c3)NC(=S)N2)c1 (stereo unspecified) | 42 | 2.2 |  |
| COc1cccc(C2C=C(c3cc(OC)c(OC)c(OC)c3)NC(=S)N2)c1 (stereo unspecified) | 59.5 | > 100 |  |
| COc1ccc(C2C=C(c3cc(OC)c(OC)c(OC)c3)NC(=S)N2)cc1O (stereo unspecified) | 6 | 0.5 | 4.4 |
